From ChEMBL document CHEMBL1781892, “Microwave assisted synthesis and structure-activity relationship of 4-hydroxy-N'-[1-phenylethylidene]-2H/2-methyl-1,2-benzothiazine-3-carbohydrazide 1,1-dioxides as anti-microbial agents” (2011)

Key:
Bacillus cereus = assay: Antibacterial activity against Bacillus cereus using 1 x 10^4 CFU/ml inoculum after 24 hrs by microdilution method; format: functional
Aspergillus niger [1] = assay: Antifungal activity against Aspergillus niger using 1 x 10^5 spore/100 uL assessed as 99.5% fungal killing of original inoculum after 72 hrs by microdilution method; format: functional
Curvularia australiensis [2] = assay: Antifungal activity against Drechslera australiensis using 1 x 10^5 spore/100 uL after 72 hrs by microdilution method; format: functional
Trichoderma viride [3] = assay: Antifungal activity against Trichoderma viride using 1 x 10^5 spore/100 uL after 72 hrs by microdilution method; format: functional
[4] = Antifungal activity against Trichoderma reesei using 1 x 10^5 spore/100 uL assessed as 99.5% fungal killing of original inoculum after 72 hrs by microdilution method; format: functional
Aspergillus flavus [5] = assay: Antifungal activity against Aspergillus flavus using 1 x 10^5 spore/100 uL assessed as 99.5% fungal killing of original inoculum after 72 hrs by microdilution method; format: functional
Staphylococcus aureus = assay: Antibacterial activity against Staphylococcus aureus using 1 x 10^4 CFU/ml inoculum after 24 hrs by microdilution method; format: functional
Aspergillus niger [6] = assay: Antifungal activity against Aspergillus niger using 1 x 10^5 spore/100 uL after 72 hrs by microdilution method; format: functional
Trichoderma viride [7] = assay: Antifungal activity against Trichoderma viride using 1 x 10^5 spore/100 uL assessed as 99.5% fungal killing of original inoculum after 72 hrs by microdilution method; format: functional
Aspergillus fumigatus [8] = assay: Antifungal activity against Aspergillus fumigatus using 1 x 10^5 spore/100 uL assessed as 99.5% fungal killing of original inoculum after 72 hrs by microdilution method; format: functional
Salmonella typhi = assay: Antibacterial activity against Salmonella typhi using 1 x 10^4 CFU/ml inoculum after 24 hrs by microdilution method; format: functional, Salmonella enterica subsp. enterica serovar Typhi
Aspergillus flavus [9] = assay: Antifungal activity against Aspergillus flavus using 1 x 10^5 spore/100 uL after 72 hrs by microdilution method; format: functional
Bacillus subtilis = assay: Antibacterial activity against Bacillus subtilis using 1 x 10^4 CFU/ml inoculum after 24 hrs by microdilution method; format: functional
Pseudomonas aeruginosa = assay: Antibacterial activity against Pseudomonas aeruginosa using 1 x 10^4 CFU/ml inoculum after 24 hrs by microdilution method; format: functional
[10] = Antifungal activity against Trichoderma reesei using 1 x 10^5 spore/100 uL after 72 hrs by microdilution method; format: functional
In short: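 Spores washed from malt agar cultures with sterile 0.85% saline plus 0.1% Tween 80, adjusted to about 1.0×10^5 per 100 µl well. Compounds from a 1 mg/ml DMSO stock were serially diluted in malt broth with inoculum in 96-well plates and incubated 72 h at 28 °C. MIC is the lowest concentration with no visible growth under a binocular microscope. DMSO served as negative control.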

Curvularia australiensis [11] = assay: Antifungal activity against Drechslera australiensis using 1 x 10^5 spore/100 uL assessed as 99.5% fungal killing of original inoculum after 72 hrs by microdilution method; format: functional
Aspergillus fumigatus [12] = assay: Antifungal activity against Aspergillus fumigatus using 1 x 10^5 spore/100 uL after 72 hrs by microdilution method; format: functional
Escherichia coli = assay: Antibacterial activity against Escherichia coli using 1 x 10^4 CFU/ml inoculum after 24 hrs by microdilution method; format: functional
Bacillus thuringiensis = assay: Antibacterial activity against Bacillus thuringiensis using 1 x 10^4 CFU/ml inoculum after 24 hrs by microdilution method; format: functional

| Compound | MIC (Bacillus cereus) [×10⁻² umol] | MFC (Aspergillus niger [1]) [×10⁻² umol] | MIC (Curvularia australiensis [2]) [×10⁻² umol] | MIC (Trichoderma viride [3]) [×10⁻² umol] | MFC [4] [×10⁻² µmol] | MFC (Aspergillus flavus [5]) [×10⁻² umol] | MIC (Staphylococcus aureus) [×10⁻² umol] | MIC (Aspergillus niger [6]) [×10⁻² umol] | MFC (Trichoderma viride [7]) [×10⁻² umol] | MFC (Aspergillus fumigatus [8]) [×10⁻² umol] | MIC (Salmonella typhi) [×10⁻² umol] | MIC (Aspergillus flavus [9]) [×10⁻² umol] | MIC (Bacillus subtilis) [×10⁻² umol] | MIC (Pseudomonas aeruginosa) [×10⁻² umol] | MIC [10] [×10⁻² µmol] | MFC (Curvularia australiensis [11]) [×10⁻² umol] | MIC (Aspergillus fumigatus [12]) [×10⁻² umol] | MIC (Escherichia coli) [×10⁻² umol] | MIC (Bacillus thuringiensis) [×10⁻² umol] |
| --- | --- | --- | --- | --- | --- | --- | --- | --- | --- | --- | --- | --- | --- | --- | --- | --- | --- | --- | --- |
| C/C(=N\NC(=O)C1=C(O)c2ccccc2S(=O)(=O)N1)c1ccc(I)cc1 | 9.1 | 166.1 | 74 | 71.3 | 134 | 179.8 | 28.2 | 91.5 | 139.7 | 159.2 | 33.4 | 89.9 | 9.5 | 30.9 | 70.3 | 145.8 | 82 | 29.5 | 9.4 |
| COc1cccc(/C(C)=N/NC(=O)C2=C(O)c3ccccc3S(=O)(=O)N2)c1 | 7.2 | 176.3 | 82 | 80.7 | 161 | 198.4 | 24.5 | 90.1 | 149.9 | 181.2 | 29.3 | 92.7 | 7.5 | 26.7 | 80 | 162.7 | 85.9 | 25.6 | 7.7 |
| C/C(=N\NC(=O)C1=C(O)c2ccccc2S(=O)(=O)N1C)c1ccccc1O | 4 | >200 | >100 | >100 | > 200 | >200 | 17.7 | >100 | >200 | >200 | 22.3 | >100 | 4.2 | 20.2 | > 100 | >200 | >100 | 19.6 | 4 |
| C/C(=N\NC(=O)C1=C(O)c2ccccc2S(=O)(=O)N1C)c1cccc(O)c1 | 4.2 | >200 | >100 | >100 | > 200 | >200 | 18.2 | >100 | >200 | >200 | 23.1 | >100 | 4.5 | 21 | > 100 | >200 | >100 | 19.3 | 4.3 |
| C/C(=N\NC(=O)C1=C(O)c2ccccc2S(=O)(=O)N1)c1ccc(O)cc1 | 4.8 | >200 | >100 | >100 | > 200 | >200 | 19 | >100 | >200 | >200 | 25.2 | >100 | 4.9 | 22.6 | > 100 | >200 | >100 | 21.3 | 5 |
| COc1ccc(/C(C)=N/NC(=O)C2=C(O)c3ccccc3S(=O)(=O)N2)cc1 | 7.8 | 179.5 | 81.1 | 80.5 | 160 | 169.3 | 26.7 | 87.3 | 158.8 | 153.6 | 32.7 | 86.2 | 7.5 | 29.3 | 79.9 | 159.6 | 77.7 | 27.8 | 7.8 |
